From ChEMBL document CHEMBL4118097, “Selective Inhibitors of Dual Leucine Zipper Kinase (DLK, MAP3K12) with Activity in a Model of Alzheimer's Disease” (J Med Chem, 2017)

How the values were obtained:
[1] = biological target: Mitogen-activated protein kinase kinase kinase 12 (Mus musculus) (UniProt Q60700); assay: Inhibition of DLK in CD-1 mouse DRG neuron assessed as axonal protection pre-incubated for 2 hrs before NGF deprivation for 16 to 20 hrs by Campenot chamber based fluorescence assay
How it was run: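 High-content imaging assay of axon degeneration, with automated quantification of axons. Protection is expressed relative to a positive control in which degeneration was not induced. EC50 was taken from dose-response curves, each point being the average of three independent assays ± SD.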

[2] = biological target: Dual specificity tyrosine-phosphorylation-regulated kinase 1A (Homo sapiens) (UniProt Q13627); assay: Inhibition of full length recombinant GST-tagged human DYRK1A expressed in baculovirus expression system at 1 uM by FRET assay relative to control
[3] = biological target: Casein kinase I isoform gamma-1 (Homo sapiens) (UniProt Q9HCP0); assay: Inhibition of CK1gamma1 (unknown origin) at 1 uM by FRET assay relative to control
[4] = biological target: Cytoplasmic tyrosine-protein kinase BMX (Homo sapiens) (UniProt P51813); assay: Inhibition of recombinant full length His-tagged human Bmx cytoplasmic domain expressed in Baculovirus expression system at 1 uM by FRET assay relative to control
[5] = biological target: RAC-beta serine/threonine-protein kinase (Homo sapiens) (UniProt P31751); assay: Inhibition of recombinant full length His-tagged human AKT2 expressed in baculovirus expression system at 1 uM by FRET assay relative to control
[6] = biological target: Vascular endothelial growth factor receptor 2 (Homo sapiens) (UniProt P35968); assay: Inhibition of recombinant His-tagged human KDR cytoplasmic domain (789 to 1356 residues) expressed in baculovirus expression system at 1 uM by FRET assay relative to control
How it was run: (§1)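 Single-point screen at 1 μM compound in a 220-kinase panel run by Life Technologies (SelectScreen). Z′-LYTE format: phosphorylation of a labeled peptide substrate read by FRET. Values are reported as percent inhibition.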

[7] = biological target: Interleukin-1 receptor-associated kinase 1 (Homo sapiens) (UniProt P51617); assay: Inhibition of recombinant GST-tagged human IRAK1 (194 to 712 residues) expressed in baculovirus expression system at 1 uM by FRET relative to control; how it was run: as §1
[8] = biological target: Glycogen synthase kinase-3 beta (Homo sapiens) (UniProt P49841); assay: Inhibition of recombinant full length His-tagged human GSK3beta expressed in baculovirus expression system at 1 uM by FRET relative to control
[9] = biological target: Tyrosine-protein kinase Fgr (Homo sapiens) (UniProt P09769); assay: Inhibition of recombinant full length His-tagged human FGR expressed in baculovirus expression system at 1 uM by FRET assay relative to control
[10] = biological target: Serine/threonine-protein kinase pim-1 (Homo sapiens) (UniProt P11309); assay: Inhibition of full length His-tagged human PIM1 expressed in baculovirus expression system at 1 uM by FRET assay relative to control
[11] = biological target: Serine/threonine-protein kinase 4 (Homo sapiens) (UniProt Q13043); assay: Inhibition of recombinant full length GST-tagged human MST1 expressed in baculovirus at 1 uM by FRET assay relative to control
How it was run: (§2)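 Single-concentration screen at 1 μM in Life Technologies SelectScreen, across a 220-kinase panel. Z′-LYTE format measures phosphorylation of a labeled peptide by FRET. Results are reported as percent inhibition.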

[12] = biological target: Tyrosine-protein kinase Mer (Homo sapiens) (UniProt Q12866); assay: Inhibition of recombinant GST-tagged human Mer cytoplasmic domain expressed in baculovirus expression system at 1 uM by FRET assay relative to control; how it was run: as §1
[13] = biological target: Mitogen-activated protein kinase kinase kinase 2 (Homo sapiens) (UniProt Q9Y2U5); assay: Inhibition of recombinant full length GST-tagged human MEKK2 expressed in baculovirus expression system at 1 uM by FRET assay relative to control
How it was run: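 Part of a 220-kinase panel run at a single concentration of 1 μM. Z′-LYTE format: phosphorylation of a labelled peptide read by FRET. Values reported as percent inhibition.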

[14] = biological target: Mitogen-activated protein kinase kinase kinase kinase 4 (Homo sapiens) (UniProt O95819); assay: Inhibition of recombinant GST-tagged human MAP4K4 (1 to 328 residues) expressed in baculovirus expression system at 1 uM by FRET assay relative to control; how it was run: as §1
[15] = biological target: Serine/threonine-protein kinase WNK2 (Homo sapiens) (UniProt Q9Y3S1); assay: Inhibition of recombinant GST-tagged human WNK2 expressed in baculovirus expression system at 1 uM by FRET assay relative to control; how it was run: as §1
[16] = biological target: Angiopoietin-1 receptor (Homo sapiens) (UniProt Q02763); assay: Inhibition of recombinant GST-tagged human Tie2 cytoplasmic domain (817 to 1101 residues) expressed in baculovirus expression system at 1 uM by FRET assay relative to control; how it was run: as §1
[17] = biological target: Serine/threonine-protein kinase TBK1 (Homo sapiens) (UniProt Q9UHD2); assay: Inhibition of recombinant full length GST-tagged human TBK1 expressed in insect cells at 1 uM by FRET assay relative to control; how it was run: as §2
[18] = biological target: Tyrosine-protein kinase SYK (Homo sapiens) (UniProt P43405); assay: Inhibition of recombinant full length N-terminal GST-tagged human Syk cytoplasmic domain expressed in baculovirus expression system at 1 uM by FRET assay relative to control
[19] = biological target: MAP kinase-activated protein kinase 5 (Homo sapiens) (UniProt Q8IW41); assay: Inhibition of full length recombinant His-tagged human PRAK expressed in baculovirus expression system at 1 uM by FRET assay relative to control
[20] = biological target: Serine/threonine-protein kinase PLK1 (Homo sapiens) (UniProt P53350); assay: Inhibition of full length recombinant His-tagged human PLK1 expressed in baculovirus expression system at 1 uM by FRET assay relative to control
[21] = biological target: Muscarinic acetylcholine receptor M2 (Homo sapiens) (UniProt P08172); assay: Binding affinity to recombinant human M2 acetylcholine receptor at 10 uM relative to control
How it was run: (§3)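 Broad radioligand-binding and enzyme screening panel covering 42 targets (biogenic amine and neuropeptide receptors, ion channels, neurotransmitter transporters, acetylcholinesterase). Single test concentration of 10 μM. Results expressed as binding relative to control, with a hit defined as >50% of control.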

[22] = biological target: Nicotinic acetylcholine receptor alpha-1/beta-1/delta/epsilon (Homo sapiens) (UniProt P02708+P11230+Q07001+Q04844); assay: Binding affinity to (alpha1)2beta1deltaepsilon nAChR (unknown origin) receptor at 10 uM relative to control; format: protein-complex assay; how it was run: as §3
[23] = biological target: Peroxisome proliferator-activated receptor alpha (Homo sapiens) (UniProt Q07869); assay: Binding affinity to recombinant human PPARalpha at 10 uM relative to control; how it was run: as §3
[24] = biological target: 5-hydroxytryptamine receptor 2B (Homo sapiens) (UniProt P41595); assay: Binding affinity to 5HT2B receptor (unknown origin) receptor at 10 uM relative to control; how it was run: as §3
[25] = biological target: Serine/threonine-protein kinase D1 (Homo sapiens) (UniProt Q15139); assay: Inhibition of PKD1 (unknown origin) at 1 uM by FRET assay relative to control

Sequence of Mitogen-activated protein kinase kinase kinase kinase 4 (Homo sapiens) (O95819 2-1239 limits assumed): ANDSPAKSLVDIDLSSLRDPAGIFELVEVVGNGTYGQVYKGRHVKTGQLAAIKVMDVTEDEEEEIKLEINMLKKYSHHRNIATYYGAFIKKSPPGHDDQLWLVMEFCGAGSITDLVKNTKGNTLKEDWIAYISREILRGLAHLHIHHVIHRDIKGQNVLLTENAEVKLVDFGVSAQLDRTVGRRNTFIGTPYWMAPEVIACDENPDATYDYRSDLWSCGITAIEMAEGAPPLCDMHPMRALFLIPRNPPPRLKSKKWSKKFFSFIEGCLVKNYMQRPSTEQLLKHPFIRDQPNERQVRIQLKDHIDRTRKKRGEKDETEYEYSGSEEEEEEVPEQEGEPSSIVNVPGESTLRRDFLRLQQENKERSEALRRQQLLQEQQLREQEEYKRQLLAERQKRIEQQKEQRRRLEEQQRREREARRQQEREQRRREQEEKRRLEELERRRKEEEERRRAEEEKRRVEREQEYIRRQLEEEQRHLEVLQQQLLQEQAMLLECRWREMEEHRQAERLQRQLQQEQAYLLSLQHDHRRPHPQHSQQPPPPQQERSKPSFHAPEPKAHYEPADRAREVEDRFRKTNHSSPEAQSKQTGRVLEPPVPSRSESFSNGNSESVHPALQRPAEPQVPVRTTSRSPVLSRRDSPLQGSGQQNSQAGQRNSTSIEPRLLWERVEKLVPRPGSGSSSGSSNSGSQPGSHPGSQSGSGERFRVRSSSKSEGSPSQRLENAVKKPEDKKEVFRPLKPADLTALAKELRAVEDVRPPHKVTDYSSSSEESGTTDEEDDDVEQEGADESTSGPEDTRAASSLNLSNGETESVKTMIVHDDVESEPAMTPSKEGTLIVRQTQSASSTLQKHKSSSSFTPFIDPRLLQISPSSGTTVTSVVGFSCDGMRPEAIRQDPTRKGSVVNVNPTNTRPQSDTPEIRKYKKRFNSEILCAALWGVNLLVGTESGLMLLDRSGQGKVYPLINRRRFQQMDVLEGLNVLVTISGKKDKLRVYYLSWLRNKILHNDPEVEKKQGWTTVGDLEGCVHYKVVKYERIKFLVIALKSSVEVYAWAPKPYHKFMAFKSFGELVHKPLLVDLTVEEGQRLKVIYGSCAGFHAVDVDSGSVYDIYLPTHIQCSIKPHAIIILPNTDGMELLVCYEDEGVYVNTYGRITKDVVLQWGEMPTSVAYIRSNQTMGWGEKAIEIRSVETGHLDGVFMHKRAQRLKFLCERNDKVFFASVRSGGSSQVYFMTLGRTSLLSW
Sequence of Tyrosine-protein kinase Mer (Homo sapiens) (Q12866 whole entry, the tested form may be a part): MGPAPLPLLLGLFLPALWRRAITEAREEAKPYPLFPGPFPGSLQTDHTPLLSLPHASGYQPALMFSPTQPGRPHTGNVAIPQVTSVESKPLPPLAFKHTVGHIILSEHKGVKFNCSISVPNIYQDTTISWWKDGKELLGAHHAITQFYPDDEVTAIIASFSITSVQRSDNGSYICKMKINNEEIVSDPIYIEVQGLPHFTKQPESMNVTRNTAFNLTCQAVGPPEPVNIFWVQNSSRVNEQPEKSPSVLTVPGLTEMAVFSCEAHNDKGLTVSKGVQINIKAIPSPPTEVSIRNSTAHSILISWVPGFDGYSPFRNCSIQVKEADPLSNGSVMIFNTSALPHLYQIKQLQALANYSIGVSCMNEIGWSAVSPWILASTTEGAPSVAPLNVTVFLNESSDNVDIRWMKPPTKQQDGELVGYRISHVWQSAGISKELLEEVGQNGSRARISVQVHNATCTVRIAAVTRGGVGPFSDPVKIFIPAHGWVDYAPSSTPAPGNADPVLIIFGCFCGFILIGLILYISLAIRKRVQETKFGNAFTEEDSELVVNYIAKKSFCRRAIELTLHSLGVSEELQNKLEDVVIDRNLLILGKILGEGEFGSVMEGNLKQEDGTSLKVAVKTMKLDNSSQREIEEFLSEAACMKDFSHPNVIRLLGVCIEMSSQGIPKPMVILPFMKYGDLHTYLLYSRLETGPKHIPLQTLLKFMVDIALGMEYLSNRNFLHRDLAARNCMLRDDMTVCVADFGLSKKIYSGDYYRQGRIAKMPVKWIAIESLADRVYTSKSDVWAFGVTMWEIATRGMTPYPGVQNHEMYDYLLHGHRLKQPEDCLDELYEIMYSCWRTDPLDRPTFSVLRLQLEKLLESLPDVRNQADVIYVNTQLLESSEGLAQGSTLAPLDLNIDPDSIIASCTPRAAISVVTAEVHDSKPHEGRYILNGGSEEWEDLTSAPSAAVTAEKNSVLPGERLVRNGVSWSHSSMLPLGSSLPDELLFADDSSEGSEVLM
Sequence of Serine/threonine-protein kinase TBK1 (Homo sapiens) (Q9UHD2 whole entry, the tested form may be a part): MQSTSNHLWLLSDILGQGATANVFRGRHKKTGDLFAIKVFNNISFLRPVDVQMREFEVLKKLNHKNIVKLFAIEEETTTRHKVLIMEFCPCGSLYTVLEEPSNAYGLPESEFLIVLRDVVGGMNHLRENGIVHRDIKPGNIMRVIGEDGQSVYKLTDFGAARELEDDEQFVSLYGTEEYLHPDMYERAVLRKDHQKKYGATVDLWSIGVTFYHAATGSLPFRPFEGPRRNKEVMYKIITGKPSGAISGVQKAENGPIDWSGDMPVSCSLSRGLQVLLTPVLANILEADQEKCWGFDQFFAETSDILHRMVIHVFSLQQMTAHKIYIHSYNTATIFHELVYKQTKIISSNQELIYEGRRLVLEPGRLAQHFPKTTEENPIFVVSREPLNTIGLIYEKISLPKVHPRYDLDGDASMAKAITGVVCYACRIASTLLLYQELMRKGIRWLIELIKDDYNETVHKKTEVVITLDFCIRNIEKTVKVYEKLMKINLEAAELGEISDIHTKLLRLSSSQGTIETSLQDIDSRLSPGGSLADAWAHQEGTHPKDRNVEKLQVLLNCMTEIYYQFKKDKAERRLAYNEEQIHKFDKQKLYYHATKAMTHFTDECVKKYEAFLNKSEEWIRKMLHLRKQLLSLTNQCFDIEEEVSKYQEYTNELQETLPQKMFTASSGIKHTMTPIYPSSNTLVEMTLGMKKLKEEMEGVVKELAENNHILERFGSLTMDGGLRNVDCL
Sequence of MAP kinase-activated protein kinase 5 (Homo sapiens) (Q8IW41 whole entry): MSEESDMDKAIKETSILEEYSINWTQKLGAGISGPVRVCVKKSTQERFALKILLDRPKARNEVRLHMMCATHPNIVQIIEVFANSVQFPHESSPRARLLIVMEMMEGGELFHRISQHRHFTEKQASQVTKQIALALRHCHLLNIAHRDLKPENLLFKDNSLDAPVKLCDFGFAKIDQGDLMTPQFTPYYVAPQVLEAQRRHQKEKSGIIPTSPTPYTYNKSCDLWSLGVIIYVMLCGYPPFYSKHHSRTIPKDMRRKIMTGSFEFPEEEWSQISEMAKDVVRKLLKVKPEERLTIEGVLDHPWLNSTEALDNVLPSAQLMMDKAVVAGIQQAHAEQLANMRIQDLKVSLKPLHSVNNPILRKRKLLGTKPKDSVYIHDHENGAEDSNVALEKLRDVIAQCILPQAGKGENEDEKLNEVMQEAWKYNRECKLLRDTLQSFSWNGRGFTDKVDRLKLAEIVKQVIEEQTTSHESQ
Sequence of Serine/threonine-protein kinase pim-1 (Homo sapiens) (P11309 whole entry, looked up): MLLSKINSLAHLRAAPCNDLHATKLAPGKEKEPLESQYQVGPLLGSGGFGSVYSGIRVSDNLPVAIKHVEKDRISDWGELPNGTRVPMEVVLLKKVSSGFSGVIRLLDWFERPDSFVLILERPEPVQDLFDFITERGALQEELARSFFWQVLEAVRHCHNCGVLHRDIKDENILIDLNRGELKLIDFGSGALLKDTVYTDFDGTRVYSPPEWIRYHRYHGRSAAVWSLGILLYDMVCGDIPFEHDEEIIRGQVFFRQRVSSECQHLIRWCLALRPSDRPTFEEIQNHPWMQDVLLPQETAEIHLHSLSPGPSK
Sequence of Mitogen-activated protein kinase kinase kinase 2 (Homo sapiens) (Q9Y2U5 whole entry): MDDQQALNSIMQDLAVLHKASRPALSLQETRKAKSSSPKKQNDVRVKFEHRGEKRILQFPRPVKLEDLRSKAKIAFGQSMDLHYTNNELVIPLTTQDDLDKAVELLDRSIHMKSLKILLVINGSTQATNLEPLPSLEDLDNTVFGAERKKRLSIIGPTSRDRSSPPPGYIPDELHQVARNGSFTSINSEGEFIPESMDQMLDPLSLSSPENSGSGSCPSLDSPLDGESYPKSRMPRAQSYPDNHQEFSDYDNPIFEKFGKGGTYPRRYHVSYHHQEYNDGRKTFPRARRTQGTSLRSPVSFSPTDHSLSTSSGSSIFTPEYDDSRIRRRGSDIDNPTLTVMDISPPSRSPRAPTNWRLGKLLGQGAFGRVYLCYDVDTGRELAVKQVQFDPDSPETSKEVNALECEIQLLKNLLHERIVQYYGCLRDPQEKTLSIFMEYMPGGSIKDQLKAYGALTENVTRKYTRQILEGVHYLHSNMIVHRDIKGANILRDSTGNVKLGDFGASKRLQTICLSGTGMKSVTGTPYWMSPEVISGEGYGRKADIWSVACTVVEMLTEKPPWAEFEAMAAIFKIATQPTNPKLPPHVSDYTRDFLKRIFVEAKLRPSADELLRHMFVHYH
Sequence of Glycogen synthase kinase-3 beta (Homo sapiens) (P49841 whole entry, looked up): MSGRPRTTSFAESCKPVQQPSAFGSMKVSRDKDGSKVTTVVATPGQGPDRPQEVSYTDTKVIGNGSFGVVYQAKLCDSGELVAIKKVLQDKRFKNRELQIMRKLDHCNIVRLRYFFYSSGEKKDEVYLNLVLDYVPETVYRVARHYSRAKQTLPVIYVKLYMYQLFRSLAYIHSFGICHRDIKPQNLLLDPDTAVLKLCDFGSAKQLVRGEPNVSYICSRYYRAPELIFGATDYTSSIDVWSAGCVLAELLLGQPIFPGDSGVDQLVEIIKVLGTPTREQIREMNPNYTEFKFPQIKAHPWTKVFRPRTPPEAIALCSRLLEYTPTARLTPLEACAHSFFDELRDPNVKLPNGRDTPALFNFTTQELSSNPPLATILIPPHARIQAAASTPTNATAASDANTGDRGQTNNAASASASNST

Compound	Activity [1]	inhibition [2]	inhibition [3]	inhibition [4]	inhibition [5]	inhibition [6]	inhibition [7]	inhibition [8]	inhibition [9]	inhibition [10]	inhibition [11]	inhibition [12]	inhibition [13]	inhibition [14]	inhibition [15]	inhibition [16]	inhibition [17]	inhibition [18]	inhibition [19]	inhibition [20]	other results
CC(C)n1nc(-c2cnc(N)c(OC(F)(F)F)c2)cc1[C@H]1[C@@H]2CN(C3COC3)C[C@@H]21	Dose-dependent effect	7%	8.4%	7.8%	3.1%	10.6%	8%	11.3%	31.9%	-4.6%	3.5%	22.5%	0.5%	22.1%	1.4%	13.7%	9.4%	26.8%	8.1%	5%	Activity [21]: > 50%; Activity [22]: > 50%; Activity [23]: > 50%; Activity [24]: > 50%; inhibition [25]: 20%
Nc1ncc(-c2cc([C@H]3[C@@H]4CN(C5COC5)C[C@@H]43)n(CC3CC3)n2)cc1C(F)(F)F	Dose-dependent effect	3.9%	2%	14.1%	-0.3%	35%	-6.1%	1.3%	32.2%	-4%	-8.7%	37%	4%	21.4%	-0.6%	4.6%	5.3%	30.6%	-0.8%	-0.4%	Activity [21]: > 50%; Activity [22]: > 50%; Activity [23]: > 50%; Activity [24]: > 50%; inhibition [25]: 10%
